Test results from ChEMBL document CHEMBL1121989, “Amino acid amide derivatives of 2-[3-(aminomethyl)-4H-1,2,4-triazol-4-yl]benzophenones, a novel class of annelated peptidoaminobenzophenones” (1982).

Columns and labels:
Assay type in all cases: functional
Mus musculus [1] = species on record: Mus musculus; assay: Sedative activity was determined by measuring the inhibition of spontaneous motor activity
Mus musculus [2] = species on record: Mus musculus; assay: Muscle relaxation was determined by using rotatory drum (rotarod) in mice, activity is expressed as ED50 values
Outline: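 Male albino DS mice (20-24 g), groups of five, oral dosing in aqueous arabic gum. At 60 min placed on a 3 cm wooden rod turning at 5 rpm; animals falling off within 2 min counted. ED50 estimated by up and down method.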

Mus musculus [3] = species on record: Mus musculus; assay: Antianxiety activity was determined by measuring the antagonism of foot shock induced fighting (taming) in mice
Outline: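 Male albino DS mice (20-24 g), oral dosing as arabic gum suspension. Paired mice under glass enclosure given foot shocks (5 Hz, 2 ms, DC 50 V); pairs with 15–20 fighting episodes in 3 min selected, five pairs per dose. Responses counted before and 60 min after dosing; ED50 = dose giving 50% inhibition, by regression analysis.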

Mus musculus [4] = species on record: Mus musculus; assay: Sedative activity was determined by measuring the loss of the righting reflux induced by chlorprothixene in mice
Outline: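 Male albino DS mice (20-24 g), ten per group, given oral test drug (arabic gum suspension) combined with chlorprothixene 2 mg/kg ip; samples estimated 60 min after dosing.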

Mus musculus [5] = species on record: Mus musculus; assay: Anticonvulsant activity was determined as the degree of protection against convulsions induced by pentylenetetrazole in mice
Outline: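 Male albino DS mice (20-24 g), ten per group, dosed orally as arabic gum suspension. Challenged 60 min later with pentylenetetrazole 125 mg/kg sc; protection from convulsion and death scored over 2 h observation. ED50 (dose protecting 50%) estimated by probit method; 95% confidence limits given.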

Mus musculus [6] = species on record: Mus musculus; assay: Sedative activity was determined by measuring the loss of the righting reflux induced by thiopental sodium in mice
Outline: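 Male albino DS mice (20-24 g), ten per group, pretreated orally (arabic gum suspension), then given thiopental sodium 35 mg/kg iv. ED50 = dose producing 50% increase in duration of anesthesia, by regression analysis.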

Structure (SMILES)	ED50 (Mus musculus [1]) [mg/kg]	ED50 (Mus musculus [2]) [mg/kg]	ED50 (Mus musculus [3]) [mg/kg]	ED50 (Mus musculus [4]) [mg/kg]	ED50 (Mus musculus [5]) [mg/kg]	ED50 (Mus musculus [6]) [mg/kg]
Cc1nnc(CNC(=O)CN)n1-c1ccc(Cl)cc1C(=O)c1ccccc1	4.25	3.94	3.02	0.94	0.38	0.72
Cc1nnc(CNC(=O)CN)n1-c1ccc(Cl)cc1C(=O)c1ccccc1F	1.52	1.84	0.28	0.16	0.09	0.25
NCC(=O)NCc1nncn1-c1ccc(Cl)cc1C(=O)c1ccccc1	31.7	11.8	5.71	1.66	1.37	1.97
Cc1nnc(CNC(=O)CN)n1-c1ccc(Cl)cc1C(=O)c1ccccc1Cl	0.31	2.09	0.58	0.62	0.26	0.27
Cc1nnc(CNC(=O)C(N)Cc2ccccc2)n1-c1ccc(Cl)cc1C(=O)c1ccccc1Cl (stereo not drawn)	0.38	1.83	0.55	0.23	0.31	1.52
NCC(=O)NCc1nnc(C2CC2)n1-c1ccc(Cl)cc1C(=O)c1ccccc1Cl	1.5	18.7	2.34	0.49	0.88	4.94
CN(C(=O)CNC(=O)CN)c1ccc(Cl)cc1C(=O)c1ccccc1	15.2	29.3	10.9	–	2.16	5.2
Cc1nnc2n1-c1ccc(Cl)cc1C(c1ccccc1)=NC2 [ALPRAZOLAM]	0.94	2.22	1.09	0.25	0.22	0.36
Clc1ccc2c(c1)C(c1ccccc1)=NCc1nncn1-2 [ESTAZOLAM]	3.09	5.44	2.62	6.22	0.52	2.32
CN(C(=O)CNC(=O)CN)c1ccc(Cl)cc1C(=O)c1ccccc1Cl [LORZAFONE ANHYDROUS]	1.4	–	3.2	2.59	0.56	0.8
Cc1nnc2n1-c1ccc(Cl)cc1C(c1ccccc1Cl)=NC2 [TRIAZOLAM]	0.054	0.83	0.4	–	0.039	0.18
